≈ marks a conversion by molar mass, not a printed value. Calls of active or inactive are those of the source. The rule behind the calls is not given here.
Columns and labels:
[1] = Selectivity index, ratio of EC50 for toxicity in human BEAS2B cells to MIC50 for antifungal activity against ITC and FLC-susceptible Candida albicans ATCC MYA-2876; format: cell-based; conditions: BEAS-2B cells, read-out: Selectivity Index
In short: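 Ratio of the compound's EC50 against BEAS-2B cells to its MIC against the named C. albicans strain. […] For C. albicans strains other than ATCC 10231, trailing growth meant MIC-2 was taken, meaning 50% growth inhibition.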

[2] = Selectivity index, ratio of […] for toxicity in human BEAS2B cells to MIC50 for antifungal activity against Aspergillus nidulans ATCC 38163; format: cell-based; conditions: BEAS-2B cells, read-out: Selectivity Index
Aspergillus terreus = experiment: Antifungal activity against Aspergillus terreus ATCC MYA-3633 incubated for 48 hrs by CLSI M38-A2 protocol based method; format: functional; conditions: ATCC MYA-3633, 48 h, read-out: MIC100
[3] = Hemolytic activity in mouse erythrocytes assessed as hemolysis level at 15.6 ug/ml incubated for 1 hr at 37 degC; format: ADME, cell-based, Erythrocyte; conditions: read-out: Activity
In short: (§1)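 Mouse erythrocytes incubated 1 h at 37 °C with test agents over 1.95 to 125 µg/mL. Percent lysis is read for each concentration.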

[4] = Selectivity index, ratio of EC50 for toxicity in human A549 cells to MIC50 for antifungal activity against Candida albicans ATCC 64124; format: cell-based; conditions: read-out: Selectivity Index
In short: (§2)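 Selectivity index is the EC50 against the mammalian line (A549 or BEAS-2B) divided by the MIC against the given fungal strain.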

Aspergillus flavus = experiment: Antifungal activity against Aspergillus flavus ATCC MYA-3631 incubated for 48 hrs by CLSI M38-A2 protocol based method; format: functional; conditions: ATCC MYA-3631, 48 h, read-out: MIC100
[5] = Selectivity index, ratio of […] for toxicity in human A549 cells to MIC50 for antifungal activity against Aspergillus terreus ATCC MYA-3633; format: cell-based; conditions: read-out: Selectivity Index
Nakaseomyces glabratus = experiment: Antifungal activity against Candida glabrata ATCC 2001 incubated for 48 hrs by modified CLSI M27-A3 protocol based method; format: functional; conditions: ATCC 2001, 48 h
Candida albicans [6] = experiment: Antifungal activity against ITC and FLC-susceptible Candida albicans ATCC MYA-2876 incubated for 48 hrs by modified CLSI M27-A3 protocol based method; format: functional; conditions: ATCC MYA-2876, 48 h
In short: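 Because these Candida strains show trailing growth, MIC-2 was read, meaning 50% growth inhibition. Caspofungin and voriconazole were tested here; other controls came from earlier work.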

[7] = Selectivity index, ratio of EC50 for toxicity in human A549 cells to MIC50 for antifungal activity against ITC and FLC-resistant Candida albicans ATCC MYA-1003; format: cell-based; conditions: read-out: Selectivity Index; in short: as §2
[8] = Hemolytic activity in mouse erythrocytes assessed as hemolysis level at 3.9 ug/ml incubated for 1 hr at 37 degC; format: ADME, cell-based, Erythrocyte; conditions: read-out: Activity; in short: as §1
Aspergillus nidulans = experiment: Antifungal activity against Aspergillus nidulans ATCC 38163 incubated for 48 hrs by CLSI M38-A2 protocol based method; format: functional; conditions: ATCC 38163, 48 h, read-out: MIC100
[9] = Toxicity in human BEAS2B cells assessed as reduction in cell viability incubated for 24 hrs by resazurin dye based assay; conditions: BEAS-2B cells
In short: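 Toxicity tested in the nucleated lines A549 and BEAS-2B to give EC50 values. Selectivity index is EC50 against the mammalian line divided by the MIC against a given fungal strain.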

[10] = Selectivity index, ratio of EC50 for toxicity in human A549 cells to MIC50 for antifungal activity against ITC and FLC-resistant Candida albicans ATCC 1237; format: cell-based; conditions: read-out: Selectivity Index; in short: as §2
[11] = Selectivity index, ratio of EC50 for toxicity in human A549 cells to MIC50 for antifungal activity against ITC and FLC-susceptible Candida albicans ATCC MYA-2876; format: cell-based; conditions: read-out: Selectivity Index; in short: as §2
Candida albicans [12] = experiment: Antifungal activity against ITC and FLC-resistant Candida albicans ATCC MYA-90819 incubated for 48 hrs by modified CLSI M27-A3 protocol based method; format: functional; conditions: ATCC MYA-90819, 48 h
Candida albicans [13] = experiment: Induction of membrane permeabilization in Candida albicans ATCC 10231 at 1 to 4 times MIC incubated for 1 hr by propidium iodide staining based fluorescence microscopy; format: functional, organism-based
In short: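 C. albicans ATCC 10231 treated at 1× and 4× MIC and stained with propidium iodide, a membrane-impermeant dye, to detect membrane damage. Untreated cells, FLC (7.8 µg/mL) and KANB (C14) (7.8 µg/mL) serve as comparators.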

Row | SMILES | selectivity ratio [1] | selectivity ratio [2] | MIC (Aspergillus terreus) | hemolysis at 1 h, 15.6 ug/ml [3] | selectivity ratio [4] | MIC (Aspergillus flavus) | selectivity ratio [5] | MIC50 (Nakaseomyces glabratus) | MIC50 (Candida albicans [6]) | selectivity ratio [7] | hemolysis at 1 h, 3.9 ug/ml [8] | MIC (Aspergillus nidulans) | EC50 at 24 h [9] | selectivity ratio [10] | selectivity ratio [11] | MIC50 (Candida albicans [12]) | Activity (Candida albicans [13])
1 | CCCCCC(O)(Cn1cncn1)c1ccccc1Cl (centres undefined) | 32 | 32 | 53.1 µM (≈ 15.6 µg/mL) | 0% | 1 | > 106 µM | 2 | 3.3 µM (≈ 0.97 µg/mL) | 3.3 µM (≈ 0.97 µg/mL) | 4 | 0% | 3.3 µM (≈ 0.97 µg/mL) | > 31.3 µg/mL | 32 | 32 | 1.6 µM (≈ 0.47 µg/mL) | 
2 | CCCCCCCCC(O)(Cn1cncn1)c1ccc(F)cc1F (centres undefined) | 7 | 27 | 23.1 µM (≈ 7.79 µg/mL) | 66.7% | 3 | 92.8 µM (≈ 31.3 µg/mL) | 2 | 5.8 µM (≈ 1.96 µg/mL) | 5.8 µM (≈ 1.96 µg/mL) | 6 | 0% | 1.4 µM (≈ 0.472 µg/mL) | 13 µg/mL (≈ 38.5 µM) | 6 | 6 | 5.8 µM (≈ 1.96 µg/mL) | inactive
3 | CCCCCCC(O)(Cn1cncn1)c1ccc(Cl)cc1 (centres undefined) | 4 | 8 | 50.7 µM (≈ 15.6 µg/mL) | 0% | 1 | > 102 µM | 2 | > 102 µM | 25.3 µM (≈ 7.79 µg/mL) | 19 | 0% | 12.7 µM (≈ 3.91 µg/mL) | > 31.3 µg/mL | 10 | 5 | 12.7 µM (≈ 3.91 µg/mL) | 
4 | CCCCCCC(O)(Cn1cncn1)c1ccccc1Cl (centres undefined) | 32 | 522 | 1.6 µM (≈ 0.493 µg/mL) | 0% | 1 | 6.3 to 12.7 µM (≈ 1.94 to 3.91 µg/mL) | 65 | 3.2 µM (≈ 0.985 µg/mL) | 3.2 µM (≈ 0.985 µg/mL) | 4 | 0% | 0.19 µM (≈ 0.0585 µg/mL) | > 31.3 µg/mL | 32 | 32 | 6.3 µM (≈ 1.94 µg/mL) | 
5 | CCCCCCC(O)(Cn1cncn1)c1ccc(F)cc1 (centres undefined) | 4 | 16 | 53.5 µM (≈ 15.6 µg/mL) | 0% | 1 | > 107 µM | 2 | 26.8 µM (≈ 7.81 µg/mL) | 26.8 µM (≈ 7.81 µg/mL) | 4 | 0% | 6.7 µM (≈ 1.95 µg/mL) | > 31.3 µg/mL | 1 | 4 | 3.3 µM (≈ 0.962 µg/mL) | 
6 | CCCCCC(O)(Cn1cncn1)c1ccc(F)cc1F (centres undefined) | 4 | 32 | > 106 µM | 0.9% | 4 | 52.8 µM (≈ 15.6 µg/mL) | 1 | 26.4 µM (≈ 7.8 µg/mL) | 26.4 µM (≈ 7.8 µg/mL) | 16 | 0% | 3.3 µM (≈ 0.975 µg/mL) | > 31.3 µg/mL | 4 | 4 | 13.2 µM (≈ 3.9 µg/mL) | inactive
7 | CCCCC(O)(Cn1cncn1)c1ccc(F)cc1F (centres undefined) | 5 | 19 | 55.5 µM (≈ 15.6 µg/mL) | 0% | 2 | 55.5 µM (≈ 15.6 µg/mL) | 2 | 112 µM (≈ 31.4 µg/mL) | 27.7 µM (≈ 7.79 µg/mL) | 8 | 0% | 6.9 µM (≈ 1.94 µg/mL) | 36 µg/mL (≈ 128 µM) | 2 | 4 | 55.5 µM (≈ 15.6 µg/mL) | 
